Measurements from different studies.
Protocols differ between the studies behind these lines.
PIK3CD: Phosphatidylinositol 4,5-bisphosphate 3-kinase catalytic subunit delta isoform (PIK3CD, Homo sapiens, UniProt O00329)

Structure (SMILES) | target | test | setting | quantity | value
C1=C/COCc2cc(ccc2OCCN2CCCC2)Nc2nccc(n2)-c2cccc(c2)COC/1 | PIK3CD | binding | 0.1 µM | remaining binding | 30%
COc1ccc2[nH]c3c4[nH]c5ccc(OC)cc5c4c4c(c3c2c1)C(=O)NC4=O | PIK3CD | binding | 1 µM | remaining binding | 64%
CC(C)S(=O)(=O)c1ccc2nccc(Nc3ccc4sc(C5CCCC5)nc4c3)c2c1 | Phosphatidylinositol 4,5-bisphosphate 3-kinase catalytic subunit delta isoform, with p85 (PIK3CD, Homo sapiens, UniProt O00329) | enzyme activity, inhibitor | 1 µM | activity vs control | 91%
C#Cc1cc(-c2cc(Nc3nc(N[C@@H](C)c4ccc(F)cn4)ncc3Cl)n[nH]2)ccc1C=O | PIK3CD | enzyme activity, inhibitor | 0.2 µM | inhibition | 29.3%
C=CC(=O)N1CCC([C@@H]2CCNc3c(C(N)=O)c(-c4ccc(Oc5ccccc5)cc4)nn32)CC1 | PIK3CD | enzyme activity, inhibitor | 1 µM | inhibition | 11%
C[C@H]1CC[C@H](n2c3cnccc3c3cnc(Nc4ccc5c(n4)CCN(C(=O)CO)C5)nc32)CC1 | PIK3CD | cell-free assay | 1 µM | remaining signal | 87%
CO[C@@H]1[C@H](N(C)C(=O)c2ccccc2)C[C@H]2O[C@]1(C)n1c3ccccc3c3c4c(c5c6ccccc6n2c5c31)C(=O)NC4 | PIK3CD | enzyme activity, inhibitor | 1 µM | inhibition | 0%
CCCCC(=O)Nc1ccc(-c2ccc3ncn(CCC)c(=O)c3c2)cn1 | PIK3CD | binding, competition with immobilised ligand | 0.5 µM | remaining binding | 100%
Cc1cc(O)c(-c2ccc([C@@H](C)CN(C)C)cc2)c2c1[nH]c(=O)c1sccc12 | PIK3CD | enzyme activity, inhibitor | 0.1 µM | inhibition | -6.12%
